From ChEMBL document CHEMBL1148594, “Novel 4-oxo-1,4-dihydroquinoline-3-carboxamide derivatives as new CB2 cannabinoid receptors agonists: synthesis, pharmacological properties and molecular modeling” (J Med Chem, 2006)
pEC50, pKi: −log10 of the molar value.

Columns and labels:
Cannabinoid receptor 2 [1] = molecular target: T1, Cannabinoid receptor 2 (Homo sapiens, UniProt P34972); assay: Effect on human CB2 receptor stimulation by [35S]GTP-gamma-S binding at 10 uM (basal value set at 100%); format: functional
T1 sequence (P34972 whole entry): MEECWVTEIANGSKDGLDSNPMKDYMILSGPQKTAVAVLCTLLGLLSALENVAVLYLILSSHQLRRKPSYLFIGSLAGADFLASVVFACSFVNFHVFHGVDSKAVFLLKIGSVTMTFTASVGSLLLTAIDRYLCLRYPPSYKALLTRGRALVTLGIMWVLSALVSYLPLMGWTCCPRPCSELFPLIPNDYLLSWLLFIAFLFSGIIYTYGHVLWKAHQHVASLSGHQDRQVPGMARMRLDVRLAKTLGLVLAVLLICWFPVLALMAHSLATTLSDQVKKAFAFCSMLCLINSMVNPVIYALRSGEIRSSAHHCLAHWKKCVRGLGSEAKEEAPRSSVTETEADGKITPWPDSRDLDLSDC
In short: (§1)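 CHO-hCB2 membranes (40 µg) at 30 °C for 1 h in pH 7.4 Tris/MgCl2/EDTA/100 mM NaCl/0.1% BSA with 20 µM GDP. Started by 0.05 nM [35S]-GTPγS (final). Nonspecific binding with 100 µM Gpp(NH)p. Stopped with ice-cold buffer, filtered on GF/B, counted. EC50 by nonlinear regression. Single-point tests at 10 µM, three experiments in duplicate, one-way ANOVA with Dunnett test.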

Cannabinoid receptor 2 [2] = molecular target: T1, Cannabinoid receptor 2; assay: Effect on [35S]GTP-gamma-S binding to human CB2 receptor; format: functional; in short: as §1
Cannabinoid receptor 1 [3] = molecular target: T2, Cannabinoid receptor 1 (Homo sapiens, UniProt P21554); assay: Displacement of [3H]SR-141716A from human CB1 receptor at 10 uM
T2 sequence (P21554 whole entry): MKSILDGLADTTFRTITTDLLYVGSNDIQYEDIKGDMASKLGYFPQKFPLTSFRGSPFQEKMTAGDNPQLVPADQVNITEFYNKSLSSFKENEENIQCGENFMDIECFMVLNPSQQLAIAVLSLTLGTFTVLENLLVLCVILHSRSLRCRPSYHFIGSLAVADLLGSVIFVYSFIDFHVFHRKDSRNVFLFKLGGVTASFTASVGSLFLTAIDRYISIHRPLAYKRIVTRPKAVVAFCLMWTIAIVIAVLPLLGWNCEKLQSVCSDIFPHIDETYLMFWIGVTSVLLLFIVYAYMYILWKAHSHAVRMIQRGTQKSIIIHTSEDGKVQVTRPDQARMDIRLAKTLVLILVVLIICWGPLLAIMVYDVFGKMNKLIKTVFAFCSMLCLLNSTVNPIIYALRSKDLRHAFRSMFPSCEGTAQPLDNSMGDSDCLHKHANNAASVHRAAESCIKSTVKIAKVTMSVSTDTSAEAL
In short: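 Single-concentration screen at 10 µM on membranes of CHO cells stably expressing human CB1 (40 µg) against 1 nM [3H]-SR-141716A, 1 h at 30 °C, pH 7.4 Tris/MgCl2/EDTA/0.5% BSA. HU-210 10 µM for nonspecific binding. Reported as percent displacement. At least four experiments in duplicate.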

Cannabinoid receptor 2 [4] = molecular target: T1, Cannabinoid receptor 2; assay: Displacement of [3H]CP-55940 from human CB2 receptor at 10 uM
In short: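 Single-concentration screen at 10 µM on CHO-hCB2 membranes (40 µg) against 1 nM [3H]-CP-55,940, 1 h at 30 °C, pH 7.4 Tris/MgCl2/EDTA/0.5% BSA. HU-210 10 µM defines nonspecific binding. Filtered, counted, reported as percent specific radioligand displacement. At least four experiments in duplicate, mean ± SEM.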

Cannabinoid receptor 2 [5] = molecular target: T1, Cannabinoid receptor 2; assay: Displacement of [3H]CP-55940 from human CB2 receptor
Cannabinoid receptor 1 [6] = molecular target: T2, Cannabinoid receptor 1
[7] = molecular target: Cannabinoid receptor (Homo sapiens) (UniProt P34972+P21554); assay: Selectivity ratio of human CB2 receptor versus human CB1 receptor in human; format: protein assay
Chain of Cannabinoid receptor (Homo sapiens) (P21554 whole entry, looked up): as the sequence (P21554 whole entry) above
Chain of Cannabinoid receptor (Homo sapiens) (P34972 whole entry, looked up): as the sequence (P34972 whole entry) above
In short: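 Ratio of Ki values from [3H]-SR-141716A (hCB1) and [3H]-CP-55,940 (hCB2) competition binding on CHO cell membranes. Ki from IC50 by Cheng-Prusoff, given only when Ki was obtained at both receptors.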

Row | Structure (SMILES) | Activity (Cannabinoid receptor 2 [1]) [%] | Emax (Cannabinoid receptor 2 [2]) [%] | Activity (Cannabinoid receptor 1 [3]) [%] | Activity (Cannabinoid receptor 2 [4]) [%] | pKi (Cannabinoid receptor 2 [5]) | pKi (Cannabinoid receptor 1 [6]) | Selectivity ratio [7] | pEC50 (Cannabinoid receptor 2 [2])
1 | CCCCCCC(C)(C)c1cc(O)c2c(c1)OC(C)(C)[C@@H]1CC=C(CO)C[C@@H]21 | 135 | 135 | – | – | – | – | – | –
2 | CCCCCn1cc(C(=O)NC(C)c2ccccc2)c(=O)c2ccccc21 (racemic) | 130 | – | 68.3 | 101 | 7.15 | – | – | –
3 | CCCCn1cc(C(=O)Nc2ccc(OC)cc2)c(=O)c2ccccc21 | – | – | < 20 | 50.5 | – | – | – | –
4 | CCCCCn1cc(C(=O)Nc2cccc3ccccc23)c(=O)c2ccccc21 | 124 | – | 65.9 | 90.6 | 6.43 | 5.39 | 11 | –
5 | CCCCCn1cc(C(=O)NCCc2ccc3c(c2)OCO3)c(=O)c2ccccc21 | 136 | – | 43.6 | 88.7 | 6.37 | – | – | –
6 | CCCCn1cc(C(=O)Nc2cccc3ccccc23)c(=O)c2ccccc21 | 132 | – | 45.3 | 85.4 | 6.34 | – | – | –
7 | CC12CC3CC(C)(C1)CC(NC(=O)c1cn(Cc4ccccc4)c4ccccc4c1=O)(C3)C2 | 121 | – | 32.5 | 86.3 | 6.18 | – | – | –
8 | CCCCCn1cc(C(=O)N2CCOCC2)c(=O)c2ccccc21 | – | – | < 10 | 36.5 | – | – | – | –
9 | CCCCCn1cc(C(=O)NC2C3CC4CC(C3)CC2C4)c(=O)c2ccccc21 (stereo not given) | 130 | 126 | 37.8 | 104 | 7.87 | 5.72 | 143 | 7.61
10 | CCCCCCn1cc(C(=O)Nc2ccc(OC)cc2)c(=O)c2ccccc21 | – | – | < 10 | 28.2 | – | – | – | –
11 | CCCCCn1cc(C(=O)N[C@H](C)c2ccccc2)c(=O)c2ccccc21 | 124 | 129 | – | – | 7.43 | 5.94 | 31 | 7.77
12 | CCCCCn1cc(C(=O)Nc2ccc(C#N)cc2)c(=O)c2ccccc21 | 133 | – | 49.6 | 79.4 | 6.11 | – | – | –
13 | CCCCCn1cc(C(=O)Nc2ccc3ccccc3c2)c(=O)c2ccccc21 | – | – | < 10 | 63.9 | – | – | – | –
14 | Cc1c(C(=O)c2cccc3ccccc23)c2cccc3c2n1[C@H](CN1CCOCC1)CO3 | 128 | 126 | – | – | – | – | – | –
15 | Cc1ccc(Cn2nc(C(=O)NC3C4(C)CCC(C4)C3(C)C)cc2-c2ccc(Cl)c(C)c2)cc1 (stereo not given) | 21.6 | 21.6 | – | – | – | – | – | –
16 | CCCCCn1cc(C(=O)N[C@@H](C)c2cccc3ccccc23)c(=O)c2ccccc21 | – | – | – | – | < 6.00 | – | – | –
17 | CCCCCn1cc(C(=O)Nc2ccc(Cl)c(Cl)c2)c(=O)c2ccccc21 | 116 | – | < 10 | 68.1 | < 6.00 | – | – | –
18 | CCCCCn1cc(C(=O)N[C@@H](C)c2ccccc2)c(=O)c2ccccc21 | – | – | – | – | 6.11 | – | – | –
19 | CCCCn1cc(C(=O)NCc2ccccc2)c(=O)c2ccccc21 | – | – | 33.6 | 44.9 | – | – | – | –

Row | Structure (SMILES) | Activity (Cannabinoid receptor 2 [1]) [%] | Emax (Cannabinoid receptor 2 [2]) [%] | Activity (Cannabinoid receptor 1 [3]) [%] | Activity (Cannabinoid receptor 2 [4]) [%] | pKi (Cannabinoid receptor 2 [5]) | pKi (Cannabinoid receptor 1 [6]) | Selectivity ratio [7] | pEC50 (Cannabinoid receptor 2 [2])
20 | CCCCCCC(C)(C)c1ccc([C@@H]2C[C@H](O)CC[C@H]2CCCO)c(O)c1 | 146 | 146 | – | – | – | – | – | –
21 | CCCCCn1cc(C(=O)NC(C)c2cccc3ccccc23)c(=O)c2ccccc21 (racemic) | 117 | – | 35.5 | 98.9 | 6.76 | – | – | –
22 | CCCCCn1cc(C(=O)N[C@@H](C)c2ccc3ccccc3c2)c(=O)c2ccccc21 | – | – | – | – | < 5.30 | – | – | –
23 | CCCCCn1cc(C(=O)NC23CC4CC(CC(C4)C2)C3)c(=O)c2ccccc21 | 126 | – | 59 | 104 | 7.79 | – | – | –
24 | CCCCCn1cc(C(=O)N[C@H](C)c2cccc3ccccc23)c(=O)c2ccccc21 | 119 | – | – | – | 6.90 | – | – | –
25 | CCCCCCn1cc(C(=O)NCc2ccccc2)c(=O)c2ccccc21 | – | – | 37.4 | 54.6 | – | – | – | –
26 | CCCC(C)(C)c1ccc2c(c1)OC(C)(C)[C@@H]1CC=C(C)C[C@@H]21 | 148 | 149 | – | – | 7.69 | – | – | 6.84
27 | CCCCCn1cc(C(=O)NC23CC4CC(C)(CC(C)(C4)C2)C3)c(=O)c2ccccc21 | 131 | 124 | 54.6 | 95.6 | 7.80 | – | – | 7.85
28 | CCCCCCn1cc(C(=O)Nc2cccc3ccccc23)c(=O)c2ccccc21 | 124 | – | 53.3 | 80 | 6.07 | – | – | –
29 | CCCCCn1cc(C(=O)NCCc2ccccc2)c(=O)c2ccccc21 | 136 | – | 64.8 | 98.2 | 6.70 | – | – | –
30 | CCCCCn1cc(C(=O)Nc2ccc(-c3ccccc3)cc2)c(=O)c2ccccc21 | – | – | < 20 | < 20 | – | – | – | –
31 | CCCCCn1cc(C(=O)NC(C)c2ccc3ccccc3c2)c(=O)c2ccccc21 (racemic) | 122 | – | < 10 | 82.9 | < 6.00 | – | – | –
32 | CCCCCn1cc(C(=O)NCc2ccccc2)c(=O)c2ccccc21 | 129 | – | 50.5 | 66.7 | < 6.00 | – | – | –
33 | CCCCCn1cc(C(=O)NCc2ccc(OC)cc2)c(=O)c2ccccc21 | – | – | < 10 | 51.7 | – | – | – | –
34 | CCCCCn1cc(C(=O)NC2CCCc3ccccc32)c(=O)c2ccccc21 (racemic) | 123 | 124 | 79.7 | 96.5 | 7.22 | 5.98 | 17 | 6.80
35 | CCCCCn1cc(C(=O)O)c(=O)c2ccccc21 | – | – | < 20 | < 15 | – | – | – | –
36 | CCCCCn1cc(C(=O)NCCCc2ccccc2)c(=O)c2ccccc21 | 134 | – | 32.8 | 85.5 | < 6.00 | – | – | –
37 | CCCCCn1cc(C(=O)N[C@H](C)c2ccc3ccccc3c2)c(=O)c2ccccc21 | 122 | – | – | – | 6.23 | – | – | –
38 | CCCCCn1cc(C(=O)Nc2ccc(OC)cc2)c(=O)c2ccccc21 | – | – | < 20 | 60.1 | – | – | – | –
